ChEMBL document CHEMBL1133587, “Synthesis, biological activity, and molecular modeling of ribose-modified deoxyadenosine bisphosphate analogues as P2Y(1) receptor ligands” (J Med Chem, 2000)
Active and inactive are the calls of the source. The rule behind the calls is not given here.

Legend:
Format in all cases: functional
[1] = target: P2Y purinoceptor 1 (Meleagris gallopavo) (UniProt P49652); assay: (§1) In vitro stimulation of 2PY1 purinoceptor mediated phospholipase C (PLC) activity in Turkey Erythrocyte Ghosts
Chain of P2Y purinoceptor 1 (Meleagris gallopavo) (P49652 whole entry): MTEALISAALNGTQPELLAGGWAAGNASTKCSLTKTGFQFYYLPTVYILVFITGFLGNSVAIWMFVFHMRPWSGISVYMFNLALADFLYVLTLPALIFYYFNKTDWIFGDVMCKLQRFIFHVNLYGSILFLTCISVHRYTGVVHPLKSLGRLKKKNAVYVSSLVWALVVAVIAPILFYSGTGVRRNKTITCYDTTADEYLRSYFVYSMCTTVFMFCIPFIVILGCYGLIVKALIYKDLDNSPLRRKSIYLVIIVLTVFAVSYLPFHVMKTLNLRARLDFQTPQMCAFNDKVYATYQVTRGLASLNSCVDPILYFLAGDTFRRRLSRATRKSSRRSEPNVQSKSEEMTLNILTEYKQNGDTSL
How it was run: (§2)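 Turkey erythrocytes labelled 18-24 h at 37 °C with 2-[3H]myo-inositol in inositol-free DMEM. Ghosts prepared by hypotonic lysis (about 175 µg protein). Incubated 5 min at 30 °C in Hepes pH 7.0 buffer with 1 µM GTPγS and graded nucleotide. Total [3H]inositol phosphates measured by anion-exchange chromatography. EC50 from four-parameter logistic fit. Efficacy given relative to maximal 2-MeSADP. At least three experiments, duplicate or triplicate.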

[2] = target: P2Y purinoceptor 1 (Meleagris gallopavo) (UniProt P49652); assay: (§3) Inhibition of 30 nM 2-MeSADP stimulation of 2PY1-mediated phospholipase C (PLC) activity in Turkey erythrocyte ghosts
How it was run: (§4)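 [3H]inositol-labelled turkey erythrocyte ghosts incubated 5 min at 30 °C, pH 7.0, with 1 µM GTPγS. Graded analogue was combined with 30 nM 2-MeSADP. Total [3H]inositol phosphates separated by anion-exchange chromatography. IC50 is 50% inhibition of the 2-MeSADP response. Maximal inhibition is 100 minus residual stimulation at the highest concentration. At least three membrane preparations, duplicate or triplicate assays.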

P2Y purinoceptor 1 [3] = target: T1, P2Y purinoceptor 1 (Meleagris gallopavo, UniProt P49652); assay: as §1; how it was run: as §2
T1 sequence (P49652 whole entry): as above

P2Y purinoceptor 1 [4] = target: T1, P2Y purinoceptor 1; assay: as §3
How it was run: as §4, with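 “chromatography.” for “chromatography. IC50 is 50% inhibition of the 2-MeSADP response.”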

[5] = target: P2Y purinoceptor 1 (Meleagris gallopavo) (UniProt P49652); assay: Inhibition of 30 nM 2-MeSADP stimulation of 2PY1-mediated phospholipase C (PLC) activity in Turkey erythrocyte ghosts; NE=not effective
How it was run: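 Turkey erythrocytes were labelled with 2-[3H]myo-inositol in inositol-free DMEM for 18-24 h at 37 °C, then lysed hypotonically to make ghosts. Ghosts (about 175 µg protein) were incubated 5 min at 30 °C in KCl/Hepes medium at pH 7.0 with 1 µM GTPγS, 30 nM 2-MeSADP and the test nucleotide. Total [3H]inositol phosphates were measured by anion exchange. IC50 came from logistic fits, with at least three experiments.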

P2Y purinoceptor 1 [6] = target: T1, P2Y purinoceptor 1; assay: Inhibition of 30 nM 2-MeSADP stimulation of 2PY1-mediated phospholipase C (PLC) activity in Turkey erythrocyte ghosts; small decrease; how it was run: as §4

Max increase [1] [%]	Max inhibition [2] [%]	EC50 (P2Y purinoceptor 1 [3]) [nM]	IC50 (P2Y purinoceptor 1 [4]) [nM]	IC50 (P2Y purinoceptor 1 [6])	SMILES	Max inhibition [5]
4	96	–	–	–	CNc1nc(N)nc2c1ncn2[C@H]1C[C@H](OP(=O)(O)O)[C@@H](COP(=O)(O)O)O1	–
–	95	–	–	–	CNc1nc(Cl)nc2c1ncn2[C@H]1C[C@H](OP(=O)(O)O)[C@@H](COP(=O)(O)O)O1	–
27	73	7210	2530	–	Nc1ncnc2c1ncn2[C@@H]1C[C@H](COP(=O)(O)O)[C@H](OP(=O)(O)O)C1	–
–	100	–	1640	–	CNc1ncnc2c1ncn2C1COC(COP(=O)(O)O)C(OP(=O)(O)O)C1 (stereo not given)	–
26	74	6510	5420	–	CNc1nc(N)nc2c1ncn2[C@@H]1C[C@H](COP(=O)(O)O)[C@H](OP(=O)(O)O)C1	–
–	100	–	51.6	–	CNc1nc(Cl)nc2c1ncn2[C@H]1C[C@@H](OP(=O)(O)O)[C@]2(COP(=O)(O)O)C[C@H]12	–
11	–	–	–	–	Nc1ncnc2c1ncn2C1CN(CCP(=O)(O)O)CC(COP(=O)(O)OP(=O)(O)O)O1 (stereo not given)	inactive
–	100	–	148	–	CNc1ncnc2c1ncn2[C@@H]1C[C@H](COP(=O)(O)O)[C@H](OP(=O)(O)O)C1	–
18	82	9350	2370	–	CNc1ncnc2c1ncn2C1COC(COP(=O)(O)OP(=O)(O)OP(=O)(O)O)C(O)C1 (stereo not given)	–
6	94	–	–	–	CNc1nc(SC)nc2c1ncn2[C@H]1C[C@H](OP(=O)(O)O)[C@@H](COP(=O)(O)O)O1	–
–	100	–	805	–	CNc1nc(Cl)nc2c1ncn2[C@@H]1C[C@H](OP(=O)(O)O)C1COP(=O)(O)O (stereo not given in full)	–
–	100	–	566	–	CNc1nc(Cl)nc2c1ncn2C1COC(COP(=O)(O)O)C(OP(=O)(O)O)C1 (stereo not given)	–
–	100	–	157	–	CNc1ncnc2c1ncn2C1CC(OP(=O)(O)O)C2(COP(=O)(O)O)CC12 (stereo not given)	–
–	37	–	–	Partially active	Nc1ncnc2c1ncn2C1CN(CCP(=O)(O)O)CC(COP(=O)(O)O)O1 (stereo not given)	–
50	42	18900	40000	–	Nc1ncnc2c1ncn2C12CC(OP(=O)(O)O)C(COP(=O)(O)O)C1C2 (stereo not given)	–
–	47	–	–	Partially active	C[C@H]1O[C@@H](n2cnc3c(N)ncnc32)[C@H](OP(=O)(O)O)[C@@H]1OP(=O)(O)O	–
–	–	–	–	Partially active	Nc1ncnc2c1ncn2C1CN(CCP(=O)(O)O)CC(COP(=O)(O)OP(=O)(O)OP(=O)(O)O)O1 (stereo not given)	–

SMILES	Max increase [1] [%]	Max inhibition [2] [%]	EC50 (P2Y purinoceptor 1 [3]) [nM]	IC50 (P2Y purinoceptor 1 [4]) [nM]	IC50 (P2Y purinoceptor 1 [6])	Max inhibition [5]
Nc1ncnc2c1ncn2C1CC(OP(=O)(O)O)C2(COP(=O)(O)O)CC12 (stereo not given)	92	–	155	–	–	inactive
Nc1ncnc2c1ncn2[C@@H]1CO[C@H](COP(=O)(O)O)[C@@H](OP(=O)(O)O)C1	100	–	–	–	–	inactive
